In ChEMBL document CHEMBL1124127, “Central dopaminergic and 5-hydroxytryptaminergic effects of C3-methylated derivatives of 8-hydroxy-2-(di-n-propylamino)tetralin” (J Med Chem, 1988):

Experiments:
Rattus norvegicus [1] = assay: Effect on in vivo accumulation of dopamine(DA) was measured in rat limbic system at 2.2 (umol/kg) dose; assay type: functional
In short: (§1)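 Non-reserpinized rats got the test drug sc in the neck (5 mL/kg) 60 min before death, and NSD 1015 (573 µmol/kg ip) 30 min before death. After decapitation, the limbic system was dissected on ice, frozen and homogenized in 0.1 M perchloric acid with α-methyl-DOPA internal standard. DA was measured by ion-pair reversed-phase HPLC with electrochemical detection. Data are mean ± SEM (controls n=17-19, treated 3-7), analysed by ANOVA/Dunnett.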

Rattus norvegicus [2] = assay: Effect on in vivo accumulation of DOPA was measured in rat limbic system at 22(Micromol/kg) dose; assay type: functional
In short: (§2)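 Rats not pretreated with reserpine received test drug (hydrochloride or hydrobromide salt) sc in the neck region 60 min before death. NSD 1015 decarboxylase inhibitor (100 mg/kg, i.e., 573 μmol/kg, ip) was given 30 min before decapitation. Brain was dissected on ice. Tissue was homogenized in 0.1 M perchloric acid with α-methyl-DOPA internal standard. Analytes were quantified by ion-pair reversed-phase HPLC-electrochemical detection. Values are means ± SEM, n = 3-7 per treated group.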

Rattus norvegicus [3] = assay: Effect on in vivo accumulation of 5-HTP was measured in rat corpus striatum at 22(umol/kg) dose; assay type: functional; in short: as §2
Rattus norvegicus [4] = assay: Effect on in vivo accumulation of […] was measured in rat corpus striatum at 22(Micromol/kg) dose; assay type: functional; in short: as §2
Rattus norvegicus [5] = assay: Effect on in vivo accumulation of 5-HTP was measured in rat corpus striatum at 2.2 (umol/kg) dose; assay type: functional; in short: as §2
Rattus norvegicus [6] = assay: Effect on in vivo accumulation of 5-HTP was measured in rat limbic system at 2.2 (umol/kg) dose; assay type: functional; in short: as §2
Rattus norvegicus [7] = assay: Effect on in vivo accumulation of DOPA was measured in rat limbic system at 2.2 (umol/kg) dose; assay type: functional; in short: as §2
Rattus norvegicus [8] = assay: Effect on in vivo accumulation of DOPA was measured in rat corpus striatum at 2.2 (umol/kg) dose; assay type: functional; in short: as §2
Rattus norvegicus [9] = assay: Effect on in vivo accumulation of DOPA was measured in rat corpus striatum at 22(Micromol/kg) dose; assay type: functional; in short: as §2
[10] = molecular target: T1, 5-hydroxytryptamine receptor 1A (Rattus norvegicus, UniProt P19327); assay: Inhibitory activity tested in vitro at 5-hydroxytryptamine 1A receptor binding site in rat
T1 sequence (P19327 whole entry): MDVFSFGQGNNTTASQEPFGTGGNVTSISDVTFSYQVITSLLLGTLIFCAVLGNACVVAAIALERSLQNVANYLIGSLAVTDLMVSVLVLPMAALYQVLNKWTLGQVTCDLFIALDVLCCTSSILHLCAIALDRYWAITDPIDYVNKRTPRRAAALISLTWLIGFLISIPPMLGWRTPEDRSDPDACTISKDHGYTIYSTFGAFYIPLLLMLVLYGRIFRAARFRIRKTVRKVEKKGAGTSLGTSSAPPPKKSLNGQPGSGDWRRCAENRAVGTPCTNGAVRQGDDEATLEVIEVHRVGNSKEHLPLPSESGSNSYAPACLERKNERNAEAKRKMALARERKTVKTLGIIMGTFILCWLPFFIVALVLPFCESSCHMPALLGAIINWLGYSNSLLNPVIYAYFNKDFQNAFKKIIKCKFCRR
In short: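 Competition binding used rat brain membranes washed in 50 mM Tris-HCl pH 7.4, preincubated 10 min at 37 °C to remove 5-HT, and used at 10 mg wet tissue/mL. Assay: 1 nM [3H]-8-OH-DPAT, 3 mM CaCl2, 100 µM pargyline, 15 min at 37 °C, then filtration on PEI-treated filters. Nonspecific binding was set with 10 µM 5-HT. IC50 came from four-parameter logistic regression, mean ± SEM of N experiments.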

Rattus norvegicus [11] = assay: Effect on in vivo accumulation of dopamine(DA) was measured in rat limbic system at 22(Micromol/kg) dose; assay type: functional; in short: as §1
Rattus norvegicus [12] = assay: Effect on in vivo accumulation of […] was measured in rat corpus striatum at 2.2 (umol/kg) dose; assay type: functional; in short: as §2
Rattus norvegicus [13] = assay: Effect on in vivo accumulation of 5-HTP was measured in rat limbic system at 22(Micromol/kg) dose; assay type: functional; in short: as §2
Rattus norvegicus [14] = assay: Effect on in vivo accumulation of 5-HTP was measured in rat limbic system at 50(Micromol/kg) dose; assay type: functional; in short: as §2
Rattus norvegicus [15] = assay: Effect on in vivo accumulation of DOPA was measured in rat limbic system at 2.5 (umol/kg) dose; assay type: functional; in short: as §2
Rattus norvegicus [16] = assay: Effect on in vivo accumulation of DOPA was measured in rat corpus striatum at 2.5 (umol/kg) dose; assay type: functional; in short: as §2
Rattus norvegicus [17] = assay: Effect on in vivo accumulation of dopamine(DA) was measured in rat limbic system at 50(Micromol/kg) dose; assay type: functional; in short: as §1
Rattus norvegicus [18] = assay: Effect on in vivo accumulation of DOPA was measured in rat corpus striatum at 50(Micromol/kg) dose; assay type: functional; in short: as §2
Rattus norvegicus [19] = assay: Effect on in vivo accumulation of 5-HTP was measured in rat corpus striatum at 25 (umol/kg) dose; assay type: functional; in short: as §2
Rattus norvegicus [20] = assay: Effect on in vivo accumulation of DOPA was measured in rat corpus striatum at 25(Micromol/kg) dose; assay type: functional; in short: as §2
Rattus norvegicus [21] = assay: Effect on in vivo accumulation of dopamine(DA) was measured in rat limbic system at 25(Micromol/kg) dose; assay type: functional; in short: as §1
Rattus norvegicus [22] = assay: Effect on in vivo accumulation of DOPA was measured in rat limbic system at 50(Micromol/kg) dose; assay type: functional; in short: as §2
Rattus norvegicus [23] = assay: Effect on in vivo accumulation of 5-HTP was measured in rat corpus striatum at 50(umol/kg) dose; assay type: functional; in short: as §2
Rattus norvegicus [24] = assay: Effect on in vivo accumulation of […] was measured in rat corpus striatum at 2.5 (umol/kg) dose; assay type: functional; in short: as §2
Rattus norvegicus [25] = assay: Effect on in vivo accumulation of DOPA was measured in rat limbic system at 25(Micromol/kg) dose; assay type: functional; in short: as §2
Rattus norvegicus [26] = assay: Effect on in vivo accumulation of […] was measured in rat corpus striatum at 25(Micromol/kg) dose; assay type: functional; in short: as §2
Rattus norvegicus [27] = assay: Effect on in vivo accumulation of 5-HTP was measured in rat corpus striatum at 2.5(umol/kg) dose; assay type: functional; in short: as §2
Rattus norvegicus [28] = assay: Effect on in vivo accumulation of 5-HTP was measured in rat limbic system at 2.5 (umol/kg) dose; assay type: functional; in short: as §2
Rattus norvegicus [29] = assay: Effect on in vivo accumulation of 5-HTP was measured in rat limbic system at 25(Micromol/kg) dose; assay type: functional; in short: as §2
Rattus norvegicus [30] = assay: Effect on in vivo accumulation of […] was measured in rat corpus striatum at 50(Micromol/kg) dose; assay type: functional; in short: as §2
Rattus norvegicus [31] = assay: Effect on in vivo accumulation of dopamine(DA) was measured in rat limbic system at 2.5 (umol/kg) dose; assay type: functional; in short: as §1

What does the source list for `CCCN(CCC)[C@H]1Cc2c(O)cccc2C[C@@H]1C` (stereo in doubt; (+)-11)?
Activity (Rattus norvegicus [1]): 1067 ng/g; Activity (Rattus norvegicus [2]): 400 ng/g; Activity (Rattus norvegicus [3]): <56.4 ng/g; Activity (Rattus norvegicus [4]): <4089 ng/g; Activity (Rattus norvegicus [5]): 87.3 ng/g; Activity (Rattus norvegicus [6]): 144 ng/g; Activity (Rattus norvegicus [7]): 389 ng/g; Activity (Rattus norvegicus [8]): 1008 ng/g; Activity (Rattus norvegicus [9]): 959 ng/g; IC50 [10]: 60.5 nM; Activity (Rattus norvegicus [11]): <839 ng/g; Activity (Rattus norvegicus [12]): 5158 ng/g; Activity (Rattus norvegicus [13]): <89.5 ng/g

Which Activity (Rattus norvegicus [14]) does the source give for `CCCN(CCC)[C@H]1Cc2c(O)cccc2C[C@H]1C` (stereo in doubt; (-)-15) here?
The Activity was under 88.3 ng/g.

What about the Activity (Rattus norvegicus [15]) of the same compound?
Its Activity is under 463 ng/g.

And the Activity (Rattus norvegicus [16])?
The Activity was 1080 ng/g.

And the Activity (Rattus norvegicus [17])?
The Activity was 1065 ng/g.

And the Activity (Rattus norvegicus [18])?
Its Activity is 1001 ng/g.

What about the Activity (Rattus norvegicus [19]) of the same compound?
Its Activity is under 65.4 ng/g.

What about the Activity (Rattus norvegicus [20]) of the same compound?
Its Activity is 1241 ng/g.

What about the Activity (Rattus norvegicus [21]) of the same compound?
Its Activity is 1094 ng/g.

And the Activity (Rattus norvegicus [22])?
Its Activity is 396 ng/g.

What about the Activity (Rattus norvegicus [23]) of the same compound?
The Activity was under 45.8 ng/g.

And the Activity (Rattus norvegicus [24])?
The Activity was 4439 ng/g.

What about the Activity (Rattus norvegicus [25]) of the same compound?
Its Activity is under 521 ng/g.

What about the IC50 [10] of the same compound?
The IC50 was 486 nM.

What about the Activity (Rattus norvegicus [26]) of the same compound?
Its Activity is 4751 ng/g.

And the Activity (Rattus norvegicus [27])?
Its Activity is 96.6 ng/g.

And the Activity (Rattus norvegicus [28])?
Its Activity is 163 ng/g.

And the Activity (Rattus norvegicus [29])?
The Activity was under 120 ng/g.

What about the Activity (Rattus norvegicus [30]) of the same compound?
The Activity was 5282 ng/g.

What about the Activity (Rattus norvegicus [31]) of the same compound?
The Activity was 1133 ng/g.
